Experimental data reported in ChEMBL document CHEMBL4261550, “Triazolopyrimidines identified as reversible myeloperoxidase inhibitors” (Medchemcomm, 2017).
The source made the active and inactive calls. The calls are words filed in the database; no cut-off is given here.

Experiments:
[1] = Hypochlorus scavenging activity at 10 uM in presence of sodium hypochlorite after 15 mins by APF dye based fluorescence assay relative to control; type: functional
How it was run: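 NaOCl-scavenger counterscreen in 1536-well format: 50 μM NaOCl in place of MPO with APF reagent, compound 10 μM final; fluorescence intensity read after 15 min incubation; ≥20% loss of fluorescence flagged as interference.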

[2] = biological target: T1, Myeloperoxidase (Homo sapiens) (UniProt P05164); test: Substrate activity at human MPO assessed as reversion of enzyme to resting state at 40 uM in presence of H2O2 by stopped flow assay
T1 sequence (whole entry): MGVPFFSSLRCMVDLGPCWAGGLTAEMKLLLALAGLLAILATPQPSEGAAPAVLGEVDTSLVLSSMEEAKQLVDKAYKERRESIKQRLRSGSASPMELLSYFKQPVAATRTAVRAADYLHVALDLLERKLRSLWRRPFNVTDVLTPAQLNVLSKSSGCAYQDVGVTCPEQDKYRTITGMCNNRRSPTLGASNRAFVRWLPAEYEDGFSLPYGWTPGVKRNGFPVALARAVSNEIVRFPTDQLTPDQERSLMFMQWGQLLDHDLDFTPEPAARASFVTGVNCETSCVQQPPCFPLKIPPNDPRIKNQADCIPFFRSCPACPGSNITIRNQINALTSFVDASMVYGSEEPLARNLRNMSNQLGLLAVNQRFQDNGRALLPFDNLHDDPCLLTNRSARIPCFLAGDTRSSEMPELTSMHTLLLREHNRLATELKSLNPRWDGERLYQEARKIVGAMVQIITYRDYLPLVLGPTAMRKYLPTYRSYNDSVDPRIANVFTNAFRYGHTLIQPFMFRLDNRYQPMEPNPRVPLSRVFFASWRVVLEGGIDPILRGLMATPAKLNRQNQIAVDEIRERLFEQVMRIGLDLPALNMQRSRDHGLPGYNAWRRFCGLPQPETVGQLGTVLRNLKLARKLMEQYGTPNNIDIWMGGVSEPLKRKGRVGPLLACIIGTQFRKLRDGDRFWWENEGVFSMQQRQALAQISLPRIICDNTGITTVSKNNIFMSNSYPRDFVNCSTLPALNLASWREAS
How it was run: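 Stopped-flow at 25 °C: syringe 1 with 2 μM MPO and 5 μM H2O2 in phosphate buffer, syringe 2 with inhibitor and 5 μM H2O2; equal volumes rapidly mixed, spectra acquired in PDA mode to follow several MPO species; representative of numerous replicates.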

Cytochrome P450 2C9 = Cytochrome P450 2C9 (Homo sapiens, UniProt P11712); test: Inhibition of CYP2C9 (unknown origin); type: ADME
Cytochrome P450 2C9, sequence (P11712 whole entry, the tested form may be a part, canonical isoform): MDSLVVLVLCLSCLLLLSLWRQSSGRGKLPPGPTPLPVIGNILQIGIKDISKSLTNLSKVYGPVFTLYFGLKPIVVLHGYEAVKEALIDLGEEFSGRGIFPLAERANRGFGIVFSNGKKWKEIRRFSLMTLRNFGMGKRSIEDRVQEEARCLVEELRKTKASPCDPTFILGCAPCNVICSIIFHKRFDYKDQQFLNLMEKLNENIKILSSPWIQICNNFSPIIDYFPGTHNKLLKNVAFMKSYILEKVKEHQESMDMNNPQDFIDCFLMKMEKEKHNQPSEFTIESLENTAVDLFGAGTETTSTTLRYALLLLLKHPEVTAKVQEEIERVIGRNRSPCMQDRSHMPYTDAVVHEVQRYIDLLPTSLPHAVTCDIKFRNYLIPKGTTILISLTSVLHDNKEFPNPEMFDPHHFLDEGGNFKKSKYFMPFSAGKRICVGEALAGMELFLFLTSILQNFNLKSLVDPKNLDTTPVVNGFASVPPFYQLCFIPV

Lactoperoxidase = Lactoperoxidase (Homo sapiens, UniProt P22079); test: (§1) Inhibition of recombinant human LPO isoform-1 (26 to 712 residues) expressed in baculovirus infected insect cells assessed as reduction in H2O2-catalyzed 3,5-iodo tyrosine formation using 3-iodotyrosine and potassium iodide preincubated for 10 mins followed by 3,5-iodo tyrosine/potassium iodide/H2O2 addition and measured after 15 mins
Lactoperoxidase, sequence (P22079 whole entry, the tested form may be a part, canonical isoform): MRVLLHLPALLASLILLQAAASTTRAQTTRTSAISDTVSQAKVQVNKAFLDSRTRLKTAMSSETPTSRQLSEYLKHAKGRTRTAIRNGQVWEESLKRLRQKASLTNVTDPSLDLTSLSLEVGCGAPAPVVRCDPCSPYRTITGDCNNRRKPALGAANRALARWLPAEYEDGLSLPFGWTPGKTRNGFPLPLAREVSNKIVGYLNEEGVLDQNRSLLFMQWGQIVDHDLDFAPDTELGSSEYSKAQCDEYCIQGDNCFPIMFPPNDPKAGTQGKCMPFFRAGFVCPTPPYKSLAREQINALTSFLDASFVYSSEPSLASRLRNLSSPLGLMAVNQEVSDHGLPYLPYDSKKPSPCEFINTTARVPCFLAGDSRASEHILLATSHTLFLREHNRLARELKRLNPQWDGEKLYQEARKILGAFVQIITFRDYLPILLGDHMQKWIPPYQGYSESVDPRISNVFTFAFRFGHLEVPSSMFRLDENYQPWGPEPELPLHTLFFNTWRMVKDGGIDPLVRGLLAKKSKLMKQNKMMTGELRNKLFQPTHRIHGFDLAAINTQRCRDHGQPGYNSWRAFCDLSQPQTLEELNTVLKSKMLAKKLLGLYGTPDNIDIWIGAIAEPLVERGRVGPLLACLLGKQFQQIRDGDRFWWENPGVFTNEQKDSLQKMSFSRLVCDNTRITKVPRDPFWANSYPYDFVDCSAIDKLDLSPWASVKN
How it was run: (§2)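 LPO isoform 1 residues 26–712, baculovirus/T. ni expressed, purified by cation exchange, hydrophobic interaction and size exclusion; 2.0 nM in 100 mM KPi pH 7.4, 10 min rt preincubation with inhibitor; then 400 μM KI/240 μM 3-iodotyrosine mix and 20 μM H2O2 (added solutions); 3,5-iodotyrosine formation monitored.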

Thyroid peroxidase = biological target: T2, Thyroid peroxidase (Homo sapiens, UniProt P07202); test: as §1, with “C-terminal His6-tagged TPO (15” for “LPO isoform-1 (26”, “839” for “712”
T2 sequence (P07202 whole entry): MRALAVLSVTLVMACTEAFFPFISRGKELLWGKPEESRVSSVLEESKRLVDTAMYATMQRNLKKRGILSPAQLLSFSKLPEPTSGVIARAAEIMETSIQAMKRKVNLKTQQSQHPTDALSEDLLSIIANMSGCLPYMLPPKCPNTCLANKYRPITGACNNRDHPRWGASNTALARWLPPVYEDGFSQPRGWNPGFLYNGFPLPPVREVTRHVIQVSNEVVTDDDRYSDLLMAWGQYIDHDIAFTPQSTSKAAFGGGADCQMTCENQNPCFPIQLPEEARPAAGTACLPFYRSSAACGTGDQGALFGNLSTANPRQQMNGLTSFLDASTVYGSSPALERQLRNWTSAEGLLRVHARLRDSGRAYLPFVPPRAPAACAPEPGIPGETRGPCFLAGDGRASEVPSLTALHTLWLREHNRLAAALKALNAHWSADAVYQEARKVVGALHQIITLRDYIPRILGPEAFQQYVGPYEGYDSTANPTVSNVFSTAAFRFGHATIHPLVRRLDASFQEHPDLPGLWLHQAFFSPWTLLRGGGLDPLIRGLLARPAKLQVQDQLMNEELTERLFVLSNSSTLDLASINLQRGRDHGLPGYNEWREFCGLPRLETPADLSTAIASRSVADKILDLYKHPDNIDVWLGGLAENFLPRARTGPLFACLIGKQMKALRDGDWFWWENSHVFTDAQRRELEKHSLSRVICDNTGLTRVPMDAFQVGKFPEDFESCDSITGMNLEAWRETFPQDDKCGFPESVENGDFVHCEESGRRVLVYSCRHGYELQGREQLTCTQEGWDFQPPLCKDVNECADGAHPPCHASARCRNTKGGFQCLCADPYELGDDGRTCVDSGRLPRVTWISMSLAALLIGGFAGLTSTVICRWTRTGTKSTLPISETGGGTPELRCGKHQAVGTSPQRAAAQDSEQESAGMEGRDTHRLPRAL
How it was run: as §2, with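 “TPO” for “LPO isoform 1”, “15–839 with C-terminal His6,” for “26–712,”, “Ni affinity, anion exchange” for “cation exchange, hydrophobic interaction”, “4.0” for “2.0”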

Myeloperoxidase [3] = biological target: T3, Myeloperoxidase (Homo sapiens, UniProt P05164); test: Inhibition of human MPO peroxidase activity in presence of H2O2 measured at 30 secs time interval for 5 mins by amplex red reagent based fluorescence assay
T3 sequence (P05164 whole entry): T1 sequence (whole entry)

Mus musculus = test: In vivo inhibition of MPO in PMA-stimulated C57BL6 mouse neutrophil degranulation model assessed as reduction in HOCl production at 100 mg/kg, po pretreated for 20 mins followed by PMA stimulation and measured after 2 mins by luminol chemiluminescence assay relative to control; type: functional
[4] = Ratio of plasma concentration in PMA-stimulated C57BL6 mouse neutrophil degranulation model at 100 mg/kg, po after 20 mins to in vitro IC50 for MPO in PMA-stimulated human neutrophils; type: ADME, organism-based; details: in vivo
[5] = Plasma concentration in PMA-stimulated C57BL6 mouse neutrophil degranulation model at 30 mg/kg, po after 20 mins; type: ADME, organism-based
Myeloperoxidase [6] = biological target: T3, Myeloperoxidase; test: Inhibition of human MPO chlorination activity assessed as reduction in ApoA1-mediated [1,2 3H]-cholesterol efflux in PMA-stimulated human THP1 cells preincubated with enzyme and ApoA1 for 30 mins in presence of H2O2 followed by addition to THP1 cells and measured after overnight incubation
[7] = Protein binding in human plasma; type: ADME, cell-free; details: read-out: PPB

| SMILES | Activity [1] [%] | Activity [2] | IC50 (Cytochrome P450 2C9) [µM] | IC50 (Lactoperoxidase) [µM] | IC50 (Thyroid peroxidase) [µM] | IC50 (Myeloperoxidase [3]) [µM] | inhibition in vivo at 100 mg/kg (Mus musculus) [%] | Ratio [4] | concentration at 20 min [5] [µM] | EC50 (Myeloperoxidase [6]) [µM] | fraction unbound [7] |
| --- | --- | --- | --- | --- | --- | --- | --- | --- | --- | --- | --- |
| Nc1ccc(Oc2cc(Cl)c(Cl)cc2Cl)cn1 | < 20 | Active | < 0.1 | 13 | 6 | 0.84 |  |  |  |  |  |
| Nc1nc(OCc2ccccc2)c2[nH]nnc2n1 | < 20 | inactive |  | > 30 | > 30 | 0.11 | 70 | 92 | 180 | 10 | 0.01 |
